{"source": "paper PMC3604071", "about": "(Nature chemical biology, 2013)", "molecules": {"B1": {"name": "Noggin: the BMP inhibitor Noggin (protein, UniProt Q13253 28-232, looked up)", "Noggin": "QHYLHIRPAPSDNLPLVDLIEHPDPIFDPKEKDLNETLLRSLLGGHYDPGFMATSPPEDRPGGGGGAAGGAEDLAELDQLLRQRPSGAMPSEIKGLEFSEGLAQGKKQRLSKKLRRKLQMWLWSQTFCPVLYAWNDLGSRFWPRYVKVGSCFSKRSCSVPEGMVCKPSKSVHLTVLRWRCQRRGGQRCGWIPIQYPIISECKCSC"}}, "key": {"Hhat": {"target": "Hhat (Homo sapiens, UniProt Q5VTY9)", "sequence (Q5VTY9 whole entry)": "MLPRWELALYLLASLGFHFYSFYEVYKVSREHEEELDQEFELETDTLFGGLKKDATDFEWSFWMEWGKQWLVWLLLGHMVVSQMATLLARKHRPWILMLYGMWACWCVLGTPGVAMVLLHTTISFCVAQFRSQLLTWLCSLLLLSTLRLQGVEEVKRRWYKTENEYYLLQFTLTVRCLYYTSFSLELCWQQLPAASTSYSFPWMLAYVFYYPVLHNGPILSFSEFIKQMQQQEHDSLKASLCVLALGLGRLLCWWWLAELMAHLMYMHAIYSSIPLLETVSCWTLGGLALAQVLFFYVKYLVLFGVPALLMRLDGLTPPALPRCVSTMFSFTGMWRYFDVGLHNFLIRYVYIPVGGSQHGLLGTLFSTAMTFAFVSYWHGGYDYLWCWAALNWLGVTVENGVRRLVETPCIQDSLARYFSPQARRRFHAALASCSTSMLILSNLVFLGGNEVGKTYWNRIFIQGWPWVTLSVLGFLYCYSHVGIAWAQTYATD", "experiment": "RU-SKI 43 inhibition kinetics with purified Hhat and ShhN", "type": "biochemical", "conditions": "Ki with respect to 125I-iodo-palmitoylCoA, noncompetitive inhibitor; purified Hhat, 125I-iodo-palmitoylCoA titrated, 38μM ShhN"}, "[1]": {"tested_on": "Shh signaling in SuFu−/− cells", "experiment": "Gli luciferase reporter assay in SuFu-/- cells", "type": "cell-based, murine", "conditions": "10 μM, 24h", "procedure,_shortened": "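SuFu−/− mouse embryonic fibroblasts transfected with wild-type or mutant 8XGliBS-firefly luciferase plus pRL-TK Renilla plasmids. Reseeded 24 h later, grown to confluence, then given DMSO or 10 μM test compound for 24 h. Dual luciferase measured in lysates as FL/RL ratio; mean ± SD (n=2–4), experiment run at least twice.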"}, "[2]": {"experiment": "Half-life in mouse plasma after IV administration", "type": "in vivo"}, "Porcupine": {"target": "T1, Porcupine (Mus musculus, UniProt Q9JJJ7)", "T1 sequence (Q9JJJ7 1-461)": "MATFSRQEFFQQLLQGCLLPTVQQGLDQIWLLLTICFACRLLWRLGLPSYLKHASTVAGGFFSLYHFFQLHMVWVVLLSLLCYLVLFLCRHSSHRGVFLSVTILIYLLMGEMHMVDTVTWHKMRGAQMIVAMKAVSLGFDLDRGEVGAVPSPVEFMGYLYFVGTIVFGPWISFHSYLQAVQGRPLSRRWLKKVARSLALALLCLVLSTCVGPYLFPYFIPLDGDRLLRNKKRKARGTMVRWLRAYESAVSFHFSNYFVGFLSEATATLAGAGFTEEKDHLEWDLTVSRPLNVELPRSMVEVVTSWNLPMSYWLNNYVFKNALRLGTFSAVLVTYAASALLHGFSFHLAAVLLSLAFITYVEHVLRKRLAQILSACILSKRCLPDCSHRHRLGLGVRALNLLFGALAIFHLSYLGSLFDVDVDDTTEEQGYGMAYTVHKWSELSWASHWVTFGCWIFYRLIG", "experiment": "Wnt3a fatty acylation by Porcupine in L Wnt-3a cells", "type": "cell-based", "conditions": "Mouse L Wnt-3a cells, FLAG-Porcupine", "procedure,_shortened": "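Mouse L-Wnt3a cells transfected with 6 μg FLAG-Porcupine or empty vector. After 48 h, serum-starved 3 h in DMEM with 2% dialyzed FCS plus DMSO, 10 μM test compound or 100 nM reference Porcupine inhibitor. Labeled 6 h with 40 μCi 125I-iodo-pentadecanoate. Wnt3a and FLAG-Porcupine immunoprecipitated 16 h at 4°C, then SDS-PAGE, western blot, phosphorimaging. Duplicates, repeated three times.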"}, "[3]": {"tested_on": "paracrine Shh signaling in C3H10T1/2 cells", "experiment": "C3H10T1/2 alkaline phosphatase reporter assay", "type": "cell-based", "procedure,_shortened": "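C3H10T1/2 reporter cells and COS-1 cells transfected with HA-Hhat and Shh plasmids plated alone or cocultured (4:1), 24 h at 37°C. Medium then switched to DMSO or 10 μM test compound for 72 h, with re-addition at 48 h. Alkaline phosphatase measured in lysates with a fluorogenic FDP substrate kit, read over 30 min at 5-min intervals; mean ± SD, n=3.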"}, "palmitoylation of H-Ras": {"tested_on": "palmitoylation of H-Ras", "experiment": "H-Ras palmitoylation in COS-1 cells", "type": "cell-based", "conditions": "COS-1 cells expressing H-Ras N17", "procedure,_shortened": "(§1)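 COS-1 cells co-transfected with Shh and HA-Hhat plus H-Ras or Fyn. Test compound or DMSO was added the night before or at the start of serum starvation. Cells were starved 1 h in DMEM with 2% dialyzed FCS, then labeled with 15–30 μCi/ml 125I-iodo-palmitate for 4 h at 37°C. Lysates in RIPA were cleared at 100,000xg, immunoprecipitated 16 h at 4°C, run on 12.5% SDS-PAGE and phosphorimaged. Duplicates, repeated ≥3 times.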"}, "[4]": {"tested_on": "Gli1 activation in Shh Light II cells", "experiment": "Gli luciferase reporter assay in Shh Light II cells", "type": "cell-based", "conditions": "10 μM RU-SKI 43, 24 h", "procedure,_shortened": "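Shh Light II cells (stable Gli1 luciferase reporter) grown to confluence, moved to 0.5% serum medium, and exposed 24 h to DMSO or 10 μM test compound, with or without 100 nM SAG or 1 μg/mL Shh (C24II). Dual firefly/Renilla luciferase read in lysates. FL/RL ratio normalized to cells given DMSO or compound alone; experiment done at least twice.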"}, "[5]": {"tested_on": "Hhat-mediated Shh palmitoylation in COS-1 cells", "experiment": "Shh palmitoylation in COS-1 cells", "type": "cell-based", "procedure,_shortened": "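COS-1 cells transfected with Shh and HA-Hhat given test compound or DMSO overnight or from the start of […] serum starvation (DMEM, 2% dialyzed FCS). Labeled 4 h at 37°C with 15–30 μCi/ml 125I-iodo-palmitate. Lysed in RIPA, ultracentrifuged, immunoprecipitated 16 h at 4°C, SDS-PAGE with western blot and phosphorimaging. Duplicates, repeated at least three times.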"}, "[6]": {"tested_on": "Shh signaling (Gli1 activation) in NIH 3T3 cells", "experiment": "Gli-responsive luciferase reporter assay in Shh-transfected NIH 3T3 cells", "type": "cell-based", "conditions": "for Gli-responsive luciferase activation (FL/RL ratio): NIH 3T3 cells cotransfected with Shh, 10 μM, 24 h", "procedure,_shortened": "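NIH 3T3 cells cotransfected with pRL-TK, 8XGliBS-firefly luciferase (or mutant reporter) and Shh plasmids. Seeded 24 h later at 1×10^6 cells/well and grown to confluence. Treated 24 h with DMSO or 10 μM test compound. Firefly and Renilla luciferase measured in lysates; FL/RL ratio normalized to DMSO-treated cells.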"}, "[7]": {"tested_on": "Shh and Hhat in COS-1 cells", "experiment": "Shh autoprocessing, Shh/Hhat levels and localization in COS-1 cells", "type": "cell-based", "conditions": "10µM, 5h", "procedure,_shortened": "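COS-1 cells were transfected with Shh and HA-Hhat and reseeded on coverslips after 24 h. A day later they were fixed in 4% paraformaldehyde for 20 min and permeabilized with 0.2% Triton X-100. After blocking in 3% BSA, cells took rabbit anti-Shh (1:100) and mouse anti-HA (1:200) for 1 h, then Alexa-conjugated secondaries and Hoechst for 45 min. Confocal imaging at 63X: 5–10 images per slide, ≥2 slides per condition, three experiments. Protein levels by Western blot.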"}, "myristoylation of c-Src": {"tested_on": "myristoylation of c-Src", "experiment": "c-Src myristoylation in COS-1 cells", "type": "cell-based", "conditions": "COS-1 cells expressing c-Src", "procedure,_shortened": "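COS-1 cells were transfected with Shh, HA-Hhat and Src, with test compound or DMSO added the night before or at the start of starvation. After 1 h starvation in DMEM with 2% dialyzed FCS, 30 μCi/ml 125I-iodo-tridecanoate was added for 4 h at 37°C. RIPA lysates were cleared at 100,000xg, immunoprecipitated overnight at 4°C, resolved on 12.5% SDS-PAGE and quantified by phosphorimager. Duplicates, ≥3 repeats.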"}, "palmitoylation of Fyn": {"tested_on": "palmitoylation of Fyn", "experiment": "Fyn palmitoylation in COS-1 cells", "type": "cell-based", "conditions": "COS-1 cells expressing Fyn", "procedure,_shortened": "as §1"}}, "note": "“Also recorded” adds a separate entry of the source.", "data": [{"molecule": "CCC(C)CNCC(=O)N1CCc2sccc2C1COc1cccc(C)c1", "note": "(stereo not shown) [RU-SKI 43, 2-((2-methylbutyl)amino)-1-(4-((m-tolyloxy)methyl)-6,7-dihydrothieno[3,2-c]pyridin-5(4H)-yl)ethanone]", "values": [{"measurement": "Ki", "setting": "Hhat", "value": 6.9, "unit": "µM"}, {"measurement": "Effect on Shh signaling in SuFu−/− cells", "setting": "[1]", "value": "does not affect Shh pathway activation; also recorded: no effect"}, {"measurement": "half-life", "setting": "[2]", "value": 17, "unit": "min"}, {"measurement": "Fatty acylation of Wnt3a by Porcupine", "setting": "Porcupine; 10 μM", "value": "does not inhibit Porcupine; also recorded: no effect"}, {"measurement": "Alkaline phosphatase (AP) activity", "setting": "[3]; C3H10T1/2 cocultured with COS-1 expressing Shh and Hhat, 10 μM, 72h", "value": "blocks paracrine Shh signaling; also recorded: reduced to baseline"}, {"measurement": "Palmitoylation of H-Ras", "setting": "palmitoylation of H-Ras", "value": "Neither palmitoylation of H-Ras and Fyn nor myristoylation of c-Src was affected"}, {"measurement": "Effect on activation of Gli1 by SAG", "setting": "[4]; 100 nM SAG", "value": "does not affect exogenous Shh pathway activation; also recorded: no effect"}, {"measurement": "Effect on activation of Gli1 by recombinant Shh (C24II)", "setting": "[4]; 1μg/mL Shh (C24II)", "value": "does not affect exogenous Shh pathway activation; also recorded: no effect"}, {"measurement": "Inhibition of Shh palmitoylation in cells", "setting": "[5]; COS-1 cells expressing HA-Hhat and Shh, 0, 10 or 20 μM, 5 h", "value": "Dose-dependent inhibition"}, {"measurement": "Radiolabel incorporation into ShhN in cells", "setting": "[5]; COS-1 cells expressing HA-Hhat and Shh, 25 μM compound, 16 h", "value": "strongly inhibited"}, {"measurement": "Palmitoylation of Shh by endogenous Hhat", "setting": "[5]; COS-1 cells transfected with Shh only, 10 µM", "value": "inhibited"}, {"measurement": "Effect of Hhat overexpression on inhibition of Shh palmitoylation", "setting": "[5]; transfected COS-1 cells, increasing amounts of Hhat, 10µM", "value": "reduced the ability of RU-SKI 43 to inhibit Shh palmitoylation"}, {"measurement": "Effect of Porcupine overexpression on inhibition of Shh palmitoylation", "setting": "[5]; transfected COS-1 cells, increasing amounts of Porcupine, 10µM", "value": "no effect"}, {"measurement": "Gli-responsive luciferase activation (FL/RL ratio)", "setting": "[6]", "value": "blocks Gli activation; also recorded: blocked luciferase activation"}, {"measurement": "Rescue of the inhibitory effect with SAG or Shh (C24II)", "setting": "[6]; Shh-transfected NIH 3T3 cells, 10µM RU-SKI 43 with 100nM SAG or 1µg/mL Shh (C24II), 24h", "value": "not able to rescue"}, {"measurement": "Shh autoprocessing, steady-state levels of Shh and Hhat, subcellular localization of Shh and Hhat", "setting": "[7]", "value": "did not alter"}, {"measurement": "Myristoylation of c-Src", "setting": "myristoylation of c-Src", "value": "Neither palmitoylation of H-Ras and Fyn nor myristoylation of c-Src was affected"}, {"measurement": "Palmitoylation of Fyn", "setting": "palmitoylation of Fyn", "value": "Neither palmitoylation of H-Ras and Fyn nor myristoylation of c-Src was affected"}]}, {"molecule": "Cc1cc(-c2ccc(CC(=O)Nc3ccc(-c4cccnc4)cc3)cc2)ccn1", "note": "[Wnt C59, reference compound]", "values": [{"measurement": "Fatty acylation of Wnt3a by Porcupine", "setting": "Porcupine; 100 nM", "value": "blocked radiolabel incorporation"}]}, {"molecule": "Cc1c(C(=O)Nc2ccc(N3C[C@@H](C)O[C@@H](C)C3)nc2)cccc1-c1ccc(OC(F)(F)F)cc1", "note": "[LDE225, reference compound]", "values": [{"measurement": "Gli-responsive luciferase activation (FL/RL ratio)", "setting": "[6]", "value": "blocked luciferase activation"}]}, {"molecule": "CNC1CCC(N(Cc2cccc(-c3ccncc3)c2)C(=O)c2sc3ccccc3c2Cl)CC1", "note": "(stereo not shown) [SAG, reference compound]", "values": [{"measurement": "Gli1 activation in untreated Shh-expressing cells", "setting": "[6]; Shh-expressing NIH 3T3 cells, 100nM SAG", "value": "neither SAG (Supplementary Fig. 8) nor overexpression of Smo[17] activated Gli1 to levels higher than those achieved with Shh alone"}]}, {"molecule": "B1", "values": [{"measurement": "Alkaline phosphatase (AP) activity", "setting": "[3]; BMP inhibitor control, concentration not given", "value": "no effect"}]}]}
